Source: ChEMBL document CHEMBL2331439 (J Med Chem, 2013)

Assays:
[1] = biological target: Serine/threonine-protein kinase PAK 4 (Homo sapiens) (UniProt O96013); assay: Inhibition of recombinant PAK4 (unknown origin) at 5 uM by FRET-based Z'-LYTE assay
Summary of the method: (§1)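 Single-point panel screen at 5 μM in duplicate. ATP is at the apparent Km of each kinase, and the Z'-LYTE FRET peptide substrate is used. Each point has two control wells: a protease control for interference with development and a fluorescence control for interference with the FRET read-out. Values above 100% are treated as maximal inhibition and values below 0% as none.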

[2] = biological target: Ribosomal protein S6 kinase beta-1 (Homo sapiens, UniProt P23443); assay: Inhibition of recombinant RPS6KB1 (unknown origin) at 5 uM by FRET-based Z'-LYTE assay
Summary of the method: (§2)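 Z'-LYTE FRET peptide (coumarin/fluorescein) phosphorylation was followed by protease development. Wells included a protease control for interference with development and a fluorescence control for interference with the FRET read. Values above 100% or below 0% were treated as maximal or no inhibition.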

[3] = biological target: cAMP-dependent protein kinase catalytic subunit alpha (Homo sapiens) (UniProt P17612); assay: Inhibition of recombinant PRKACA (unknown origin) at 5 uM by FRET-based Z'-LYTE assay; summary of the method: as §1
[4] = biological target: Serine/threonine-protein kinase MARK2 (Homo sapiens) (UniProt Q7KZI7); assay: Inhibition of recombinant MARK2 (unknown origin) at 5 uM by FRET-based Z'-LYTE assay; summary of the method: as §1
[5] = biological target: Mitogen-activated protein kinase 1 (Homo sapiens, UniProt P28482); assay: Inhibition of recombinant MAPK1 (unknown origin) at 5 uM by FRET-based Z'-LYTE assay; summary of the method: as §1
[6] = biological target: Mast/stem cell growth factor receptor Kit (Homo sapiens) (UniProt P10721); assay: Inhibition of recombinant KIT (unknown origin) at 5 uM by FRET-based Z'-LYTE assay; summary of the method: as §1
[7] = biological target: T1, Serine/threonine-protein kinase Nek1 (Homo sapiens, UniProt Q96PY6); assay: Inhibition of recombinant NEK1 (unknown origin) by FRET-based Z'-LYTE assay
T1 sequence (Q96PY6 whole entry): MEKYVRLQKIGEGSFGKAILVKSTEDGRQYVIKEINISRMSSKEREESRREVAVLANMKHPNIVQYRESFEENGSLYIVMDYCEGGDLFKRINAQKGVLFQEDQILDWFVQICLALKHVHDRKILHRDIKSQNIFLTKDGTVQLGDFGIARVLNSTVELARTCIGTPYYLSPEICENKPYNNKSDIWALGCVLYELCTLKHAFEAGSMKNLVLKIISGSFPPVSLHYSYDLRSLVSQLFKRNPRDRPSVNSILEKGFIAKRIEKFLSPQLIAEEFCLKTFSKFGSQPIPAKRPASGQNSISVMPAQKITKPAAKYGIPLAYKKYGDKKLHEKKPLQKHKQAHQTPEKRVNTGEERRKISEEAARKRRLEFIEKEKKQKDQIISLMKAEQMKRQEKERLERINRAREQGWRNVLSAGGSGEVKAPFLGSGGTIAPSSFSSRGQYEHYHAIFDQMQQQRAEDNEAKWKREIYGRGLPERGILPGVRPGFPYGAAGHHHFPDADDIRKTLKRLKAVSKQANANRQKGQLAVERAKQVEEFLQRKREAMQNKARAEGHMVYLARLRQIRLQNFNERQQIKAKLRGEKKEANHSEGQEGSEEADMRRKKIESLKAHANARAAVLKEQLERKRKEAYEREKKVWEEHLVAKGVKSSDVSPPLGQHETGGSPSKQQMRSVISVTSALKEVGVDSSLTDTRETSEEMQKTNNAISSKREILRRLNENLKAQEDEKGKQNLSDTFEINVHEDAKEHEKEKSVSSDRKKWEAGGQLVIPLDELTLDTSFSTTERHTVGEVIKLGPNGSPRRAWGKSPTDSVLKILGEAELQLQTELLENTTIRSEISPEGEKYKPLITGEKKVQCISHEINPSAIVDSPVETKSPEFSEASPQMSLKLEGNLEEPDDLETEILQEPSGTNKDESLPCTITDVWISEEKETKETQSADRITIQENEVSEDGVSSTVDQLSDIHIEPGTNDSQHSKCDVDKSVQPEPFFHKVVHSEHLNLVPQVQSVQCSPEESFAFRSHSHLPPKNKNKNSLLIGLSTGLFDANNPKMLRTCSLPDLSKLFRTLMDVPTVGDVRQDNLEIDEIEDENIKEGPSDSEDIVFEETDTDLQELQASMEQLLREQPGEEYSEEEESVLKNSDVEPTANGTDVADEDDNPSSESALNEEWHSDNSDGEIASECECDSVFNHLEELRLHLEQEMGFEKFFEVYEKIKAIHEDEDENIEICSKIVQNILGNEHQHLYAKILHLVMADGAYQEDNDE

[8] = biological target: RAC-beta serine/threonine-protein kinase (Homo sapiens, UniProt P31751); assay: Inhibition of recombinant AKT2 (unknown origin) by FRET-based Z'-LYTE assay
[9] = biological target: RAC-alpha serine/threonine-protein kinase (Homo sapiens, UniProt P31749); assay: Inhibition of recombinant AKT1 (unknown origin) at 5 uM by FRET-based Z'-LYTE assay; summary of the method: as §1
[10] = biological target: T2, MAP kinase-activated protein kinase 2 (Homo sapiens, UniProt P49137); assay: Inhibition of recombinant MAPKAPK2 (unknown origin) by FRET-based Z'-LYTE assay
Target sequence in this assay (P49137 whole entry): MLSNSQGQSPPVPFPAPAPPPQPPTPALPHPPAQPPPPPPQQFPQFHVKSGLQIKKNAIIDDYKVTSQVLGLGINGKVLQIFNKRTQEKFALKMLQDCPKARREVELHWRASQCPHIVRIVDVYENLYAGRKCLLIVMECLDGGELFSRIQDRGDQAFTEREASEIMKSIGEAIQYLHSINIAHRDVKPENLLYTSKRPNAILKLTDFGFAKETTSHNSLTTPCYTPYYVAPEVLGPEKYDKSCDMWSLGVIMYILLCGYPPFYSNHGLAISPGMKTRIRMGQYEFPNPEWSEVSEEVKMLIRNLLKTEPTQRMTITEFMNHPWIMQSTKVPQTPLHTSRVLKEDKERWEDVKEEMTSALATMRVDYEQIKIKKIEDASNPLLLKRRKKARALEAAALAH

[11] = biological target: Tyrosine-protein kinase BTK (Homo sapiens) (UniProt Q06187); assay: Inhibition of recombinant BTK (unknown origin) at 5 uM by FRET-based Z'-LYTE assay; summary of the method: as §1
[12] = biological target: Proto-oncogene tyrosine-protein kinase receptor Ret (Homo sapiens) (UniProt P07949); assay: Inhibition of recombinant RET (unknown origin) at 5 uM by FRET-based Z'-LYTE assay; summary of the method: as §2
[13] = biological target: Fibroblast growth factor receptor 1 (Homo sapiens) (UniProt P11362); assay: Inhibition of recombinant FGFR1 (unknown origin) at 5 uM by FRET-based Z'-LYTE assay; summary of the method: as §1
[14] = biological target: Inhibitor of nuclear factor kappa-B kinase subunit beta (Homo sapiens) (UniProt O14920); assay: Inhibition of recombinant IKBKB (unknown origin) at 5 uM by FRET-based Z'-LYTE assay; summary of the method: as §1
[15] = biological target: Ribosomal protein S6 kinase alpha-3 (Homo sapiens) (UniProt P51812); assay: Inhibition of recombinant RPS6KA3 (unknown origin) at 5 uM by FRET-based Z'-LYTE assay; summary of the method: as §2
[16] = biological target: Vascular endothelial growth factor receptor 2 (Homo sapiens, UniProt P35968); conditions: 5 uM
[17] = biological target: Tyrosine-protein kinase Lck (Homo sapiens) (UniProt P06239); assay: Inhibition of recombinant LCK (unknown origin) at 5 uM by FRET-based Z'-LYTE assay; summary of the method: as §1
[18] = biological target: T2, MAP kinase-activated protein kinase 2; conditions: 5 uM
Target sequence in this assay (P49137 whole entry, looked up): as the sequence (P49137 whole entry) above

[19] = biological target: Interleukin-1 receptor-associated kinase 4 (Homo sapiens) (UniProt Q9NWZ3); assay: Inhibition of recombinant IRAK4 (unknown origin) at 5 uM by FRET-based Z'-LYTE assay; summary of the method: as §1

Proto-oncogene tyrosine-protein kinase receptor Ret (Homo sapiens), sequence (P07949 whole entry): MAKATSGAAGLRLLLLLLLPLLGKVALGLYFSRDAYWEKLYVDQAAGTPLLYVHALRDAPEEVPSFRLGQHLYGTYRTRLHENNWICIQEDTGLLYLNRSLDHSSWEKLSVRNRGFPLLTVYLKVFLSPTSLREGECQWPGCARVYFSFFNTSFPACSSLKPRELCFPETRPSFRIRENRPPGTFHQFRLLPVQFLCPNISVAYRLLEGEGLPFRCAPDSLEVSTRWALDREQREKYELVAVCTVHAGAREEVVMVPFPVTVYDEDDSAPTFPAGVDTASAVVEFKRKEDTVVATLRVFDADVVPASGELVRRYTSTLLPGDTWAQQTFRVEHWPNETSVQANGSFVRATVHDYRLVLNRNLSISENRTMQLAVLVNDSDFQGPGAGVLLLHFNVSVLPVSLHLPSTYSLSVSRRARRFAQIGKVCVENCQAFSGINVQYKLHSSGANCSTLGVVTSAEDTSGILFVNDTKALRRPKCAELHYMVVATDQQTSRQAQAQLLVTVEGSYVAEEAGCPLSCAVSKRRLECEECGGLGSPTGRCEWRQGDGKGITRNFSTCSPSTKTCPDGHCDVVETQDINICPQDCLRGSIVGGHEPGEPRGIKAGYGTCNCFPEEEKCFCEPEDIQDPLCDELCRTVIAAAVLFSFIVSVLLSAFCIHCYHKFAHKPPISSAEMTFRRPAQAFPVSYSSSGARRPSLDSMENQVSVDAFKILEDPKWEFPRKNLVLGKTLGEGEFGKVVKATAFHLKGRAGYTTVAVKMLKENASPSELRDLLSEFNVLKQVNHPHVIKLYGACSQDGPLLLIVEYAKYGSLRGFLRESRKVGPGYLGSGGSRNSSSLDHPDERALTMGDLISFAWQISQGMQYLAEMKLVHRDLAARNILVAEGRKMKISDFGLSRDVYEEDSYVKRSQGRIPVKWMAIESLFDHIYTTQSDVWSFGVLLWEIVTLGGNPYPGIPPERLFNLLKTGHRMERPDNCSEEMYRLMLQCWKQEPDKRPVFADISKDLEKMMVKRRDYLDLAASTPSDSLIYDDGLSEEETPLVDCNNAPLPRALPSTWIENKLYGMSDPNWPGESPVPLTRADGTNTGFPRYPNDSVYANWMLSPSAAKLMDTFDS
Fibroblast growth factor receptor 1 (Homo sapiens), sequence (P11362 22-822 limits assumed): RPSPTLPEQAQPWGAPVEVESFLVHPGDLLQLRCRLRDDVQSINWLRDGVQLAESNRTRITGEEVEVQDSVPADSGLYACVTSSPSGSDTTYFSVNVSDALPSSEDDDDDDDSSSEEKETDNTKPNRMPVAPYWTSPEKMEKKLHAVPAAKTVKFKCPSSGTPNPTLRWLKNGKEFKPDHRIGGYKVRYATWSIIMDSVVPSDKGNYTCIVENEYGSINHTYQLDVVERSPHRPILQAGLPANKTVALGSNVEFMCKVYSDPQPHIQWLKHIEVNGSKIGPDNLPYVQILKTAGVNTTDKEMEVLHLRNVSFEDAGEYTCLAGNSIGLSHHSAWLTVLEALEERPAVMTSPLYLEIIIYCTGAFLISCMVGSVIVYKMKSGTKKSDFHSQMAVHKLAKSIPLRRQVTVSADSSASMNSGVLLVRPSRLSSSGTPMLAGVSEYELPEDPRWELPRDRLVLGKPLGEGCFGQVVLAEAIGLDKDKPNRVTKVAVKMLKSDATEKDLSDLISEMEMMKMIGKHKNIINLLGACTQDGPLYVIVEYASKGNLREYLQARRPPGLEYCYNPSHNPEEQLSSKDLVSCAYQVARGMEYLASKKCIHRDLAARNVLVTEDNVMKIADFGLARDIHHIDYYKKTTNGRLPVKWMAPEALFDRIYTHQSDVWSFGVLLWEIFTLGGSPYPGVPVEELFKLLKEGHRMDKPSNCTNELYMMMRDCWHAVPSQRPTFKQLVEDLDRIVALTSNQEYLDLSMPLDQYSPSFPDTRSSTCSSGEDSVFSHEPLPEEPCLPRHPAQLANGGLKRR
Serine/threonine-protein kinase MARK2 (Homo sapiens), sequence (Q7KZI7 whole entry): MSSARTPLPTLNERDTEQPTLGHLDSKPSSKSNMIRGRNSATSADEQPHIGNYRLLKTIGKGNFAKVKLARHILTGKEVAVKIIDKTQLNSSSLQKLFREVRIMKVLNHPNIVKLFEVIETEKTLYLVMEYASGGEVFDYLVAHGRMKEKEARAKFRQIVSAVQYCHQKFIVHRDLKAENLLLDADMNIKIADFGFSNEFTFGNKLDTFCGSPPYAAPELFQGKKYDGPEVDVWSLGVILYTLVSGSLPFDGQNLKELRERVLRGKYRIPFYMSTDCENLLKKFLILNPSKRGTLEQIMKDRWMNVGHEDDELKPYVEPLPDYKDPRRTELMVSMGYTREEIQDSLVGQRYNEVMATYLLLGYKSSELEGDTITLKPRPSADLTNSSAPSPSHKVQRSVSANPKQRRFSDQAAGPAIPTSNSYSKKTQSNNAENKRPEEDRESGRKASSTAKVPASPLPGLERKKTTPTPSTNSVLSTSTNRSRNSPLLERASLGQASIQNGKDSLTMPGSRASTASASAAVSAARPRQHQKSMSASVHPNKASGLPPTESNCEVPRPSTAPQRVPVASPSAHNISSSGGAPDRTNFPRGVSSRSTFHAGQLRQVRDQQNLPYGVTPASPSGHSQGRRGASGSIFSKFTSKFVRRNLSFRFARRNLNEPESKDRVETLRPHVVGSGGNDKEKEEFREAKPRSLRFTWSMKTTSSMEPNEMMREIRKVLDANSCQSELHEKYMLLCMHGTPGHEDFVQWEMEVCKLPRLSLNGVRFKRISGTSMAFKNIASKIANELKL
Ribosomal protein S6 kinase alpha-3 (Homo sapiens), sequence (P51812 whole entry): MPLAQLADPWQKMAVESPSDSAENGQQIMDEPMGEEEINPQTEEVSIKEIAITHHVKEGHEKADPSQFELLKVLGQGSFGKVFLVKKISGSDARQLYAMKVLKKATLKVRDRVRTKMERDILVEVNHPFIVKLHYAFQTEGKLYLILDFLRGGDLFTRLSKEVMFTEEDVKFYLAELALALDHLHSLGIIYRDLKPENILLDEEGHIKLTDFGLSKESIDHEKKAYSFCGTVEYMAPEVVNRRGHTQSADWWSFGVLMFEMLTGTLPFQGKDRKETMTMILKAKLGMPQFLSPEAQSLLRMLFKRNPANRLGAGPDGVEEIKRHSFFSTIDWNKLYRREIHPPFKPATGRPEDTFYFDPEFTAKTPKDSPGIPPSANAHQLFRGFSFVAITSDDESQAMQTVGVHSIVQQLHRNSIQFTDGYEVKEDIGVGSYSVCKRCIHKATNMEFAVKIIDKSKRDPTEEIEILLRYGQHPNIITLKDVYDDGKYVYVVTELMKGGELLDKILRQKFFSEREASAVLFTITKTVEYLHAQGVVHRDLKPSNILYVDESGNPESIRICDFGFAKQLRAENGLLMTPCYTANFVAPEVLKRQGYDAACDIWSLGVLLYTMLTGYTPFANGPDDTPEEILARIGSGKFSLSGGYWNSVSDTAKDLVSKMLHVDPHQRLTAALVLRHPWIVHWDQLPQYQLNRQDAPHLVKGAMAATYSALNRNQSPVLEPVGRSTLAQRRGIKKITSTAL
Mast/stem cell growth factor receptor Kit (Homo sapiens), sequence (P10721 whole entry): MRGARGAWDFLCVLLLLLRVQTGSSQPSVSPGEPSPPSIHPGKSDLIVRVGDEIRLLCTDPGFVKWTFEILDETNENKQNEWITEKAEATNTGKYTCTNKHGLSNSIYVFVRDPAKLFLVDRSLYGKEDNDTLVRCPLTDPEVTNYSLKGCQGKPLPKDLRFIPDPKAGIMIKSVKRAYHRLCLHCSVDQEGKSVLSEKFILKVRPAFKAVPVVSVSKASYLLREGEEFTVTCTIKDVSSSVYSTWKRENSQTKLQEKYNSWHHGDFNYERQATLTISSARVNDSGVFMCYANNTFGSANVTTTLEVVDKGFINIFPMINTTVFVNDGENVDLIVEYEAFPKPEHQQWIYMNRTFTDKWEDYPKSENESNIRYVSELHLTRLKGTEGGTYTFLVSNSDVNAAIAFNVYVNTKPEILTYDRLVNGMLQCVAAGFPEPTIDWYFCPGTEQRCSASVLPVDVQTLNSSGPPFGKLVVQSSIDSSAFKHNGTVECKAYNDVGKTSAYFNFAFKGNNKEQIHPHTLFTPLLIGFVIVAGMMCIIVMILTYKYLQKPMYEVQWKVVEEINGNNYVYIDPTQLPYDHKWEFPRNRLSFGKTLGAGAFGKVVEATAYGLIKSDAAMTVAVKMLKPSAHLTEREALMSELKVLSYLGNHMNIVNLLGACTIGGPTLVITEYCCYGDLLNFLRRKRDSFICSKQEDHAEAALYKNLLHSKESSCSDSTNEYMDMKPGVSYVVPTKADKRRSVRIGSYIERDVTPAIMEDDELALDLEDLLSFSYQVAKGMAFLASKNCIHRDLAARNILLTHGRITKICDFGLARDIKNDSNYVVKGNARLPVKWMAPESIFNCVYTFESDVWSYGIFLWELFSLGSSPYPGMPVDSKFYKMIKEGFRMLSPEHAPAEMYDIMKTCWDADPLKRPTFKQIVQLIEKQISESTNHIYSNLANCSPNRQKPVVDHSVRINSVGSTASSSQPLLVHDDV

Q: With `O=C1/C(=C/c2ccccn2)CNC/C1=C\c1ccccn1` as the molecule, how does the inhibition [1] read?
A: The inhibition was 18%.

Q: And the inhibition [2]?
A: Its inhibition is 101%.

Q: And the inhibition [3]?
A: The inhibition was 11%.

Q: What about the inhibition [4] of the same molecule?
A: Its inhibition is 22%.

Q: And the inhibition [5]?
A: The inhibition was 34%.

Q: What about the inhibition [6] of the same molecule?
A: Its inhibition is 2%.

Q: And the IC50 [7]?
A: The IC50 was 500 nM.

Q: What about the IC50 [8] of the same molecule?
A: Its IC50 is 20 nM.

Q: What about the inhibition [9] of the same molecule?
A: The inhibition was 107%.

Q: And the IC50 [10]?
A: Its IC50 is 6700 nM.

Q: What about the inhibition [11] of the same molecule?
A: The inhibition was 44%.

Q: What about the inhibition [12] of the same molecule?
A: Its inhibition is 21%.

Q: What about the inhibition [13] of the same molecule?
A: The inhibition was 66%.

Q: And the inhibition [14]?
A: The inhibition was 107%.

Q: What about the inhibition [15] of the same molecule?
A: Its inhibition is 77%.

Q: And the inhibition [16]?
A: Its inhibition is 89%.

Q: And the inhibition [17]?
A: Its inhibition is 13%.

Q: What about the inhibition [18] of the same molecule?
A: Its inhibition is 85%.

Q: And the inhibition [19]?
A: The inhibition was 5%.
